In ChEMBL document CHEMBL1126873, “Inhibitors of acyl-Coa:cholesterol acyltransferase. 4. A novel series of urea ACAT inhibitors as potential hypocholesterolemic agents” (J Med Chem, 1993):

molecular target: O-acyltransferase (Oryctolagus cuniculus, UniProt G1SFD9); assay: In vitro inhibition of Acyl coenzyme A:cholesterol acyltransferase using intestinal microsomes isolated from cholesterol fed rabbits; design: species or system Intestine
Sequence (G1SFD9 1-524): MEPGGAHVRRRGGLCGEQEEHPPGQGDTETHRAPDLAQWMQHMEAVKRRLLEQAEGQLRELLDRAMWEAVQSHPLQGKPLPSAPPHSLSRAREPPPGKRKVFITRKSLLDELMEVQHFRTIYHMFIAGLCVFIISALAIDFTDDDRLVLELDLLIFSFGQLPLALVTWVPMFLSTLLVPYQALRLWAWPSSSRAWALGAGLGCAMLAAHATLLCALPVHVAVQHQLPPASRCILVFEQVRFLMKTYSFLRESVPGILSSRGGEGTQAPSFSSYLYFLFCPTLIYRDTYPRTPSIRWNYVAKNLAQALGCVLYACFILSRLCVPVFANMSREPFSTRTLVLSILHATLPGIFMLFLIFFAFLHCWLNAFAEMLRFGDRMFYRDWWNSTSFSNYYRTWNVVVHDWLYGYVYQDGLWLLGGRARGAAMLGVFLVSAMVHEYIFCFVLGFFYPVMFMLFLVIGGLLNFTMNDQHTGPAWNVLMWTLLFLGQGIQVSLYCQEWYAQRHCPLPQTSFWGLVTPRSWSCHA

Row | SMILES | IC50 [nM]
1 | Cc1cc(C)c(NC(=O)NCC2(c3ccccc3)CCCC2)c(C)c1 | 3300
2 | CC(C)c1cccc(C(C)C)c1NC(=O)NC(C)(C)Cc1ccccc1 | 77
3 | CC(C)c1cccc(C(C)C)c1NC(=O)NCC1(c2ccc3ccccc3c2)CCCC1 | 260
4 | CC(C)c1cccc(C(C)C)c1NC(=O)NCC(C)(C)c1ccccc1 | 26
5 | Cc1cccc(C)c1NC(=O)NCC1(c2ccccc2)CCCC1 | 190
6 | O=C(NCC1(c2ccccc2)CCCC1)Nc1c(Cl)cccc1Cl | 240
7 | CC(C)c1cccc(C(C)C)c1OC(=O)NCC1(c2ccccc2)CCCC1 | 49
8 | O=C(NCC1(c2ccccc2)CCCCC1)Nc1ccccc1 | 2300
9 | CC(C)c1cccc(C(C)C)c1NC(=O)NCC1(c2cccnc2)CCCC1 | 97
10 | CC(C)c1cccc(C(C)C)c1NC(=O)NCCC(c1ccccc1)c1ccccc1 | 140
11 | O=C(NCC1(c2ccccc2)CCCC1)Nc1ccc(F)cc1F | 1300
12 | Cc1cccc(C(C)C)c1NC(=O)NCC1(c2ccccc2)CCCCC1 | 58
13 | Cc1cccc(C(C)C)c1NC(=O)NCC1(c2ccccc2)CCCC1 | 16
14 | CC(C)c1cccc(C(C)C)c1NC(=O)NC1(c2ccccc2)CCCC1 | 65
15 | CN(C)c1cccc(N(C)C)c1NC(=O)NCC1(c2ccccc2)CCCC1 | 110
16 | O=C(NCC1(c2ccccc2)CCCCC1)Nc1ccc(I)cc1 | 2300
17 | Cc1ccc(C)c(NC(=O)NCC2(c3ccccc3)CCCCC2)c1 | 470
18 | COc1cccc(NC(=O)NCC2(c3ccccc3)CCCCC2)c1 | 2500
19 | CC(C)c1cccc(C(C)C)c1NC(=O)NCC(c1ccccc1)C(C)(C)C (configuration not stated) | 160
20 | Cc1cccc(C)c1NC(=O)NCC1(c2ccccc2)CCCCC1 | 120
21 | CCc1cccc(C(C)C)c1NC(=O)NCC1(c2ccccc2)CCCC1 | 25
22 | CC(C)c1cccc(C(C)C)c1NC(=O)NCC1(c2ccccc2)CC1 | 18
23 | CC(C)c1ccc(NC(=O)NCC2(c3ccccc3)CCCCC2)cc1 | 1500
24 | Cc1cccc(NC(=O)NCC2(c3ccccc3)CCCCC2)c1 | 2800

Row | SMILES | IC50 [nM]
25 | Cc1ccc(NC(=O)NCC2(c3ccccc3)CCCCC2)c(C)c1 | 5500
26 | CC(C)c1cccc(C(C)C)c1NS(=O)(=O)NCC1(c2ccccc2)CCCC1 | 180
27 | CCc1cccc(C(C)C)c1NC(=O)NCC1(c2ccccc2)CCCCC1 | 20
28 | CC(C)c1cccc(C(C)C)c1NC(=O)NCc1ccccc1 | 360
29 | Cc1ccc(NC(=O)NCC2(c3ccccc3)CCCCC2)cc1 | 4500
30 | CC(C)c1cccc(C(C)C)c1NC(=O)NCC1(c2ccccc2)CCCCC1 | 21
31 | CC(C)c1cccc(C(C)C)c1NC(=O)NCC1(c2ccccc2)CCC1 | 28
32 | CC(C)c1cccc(C(C)C)c1NC(=O)NCCCc1ccccc1 | 191
33 | CCCC(CCC)(CNC(=O)Nc1c(C(C)C)cccc1C(C)C)c1ccccc1 | 30
34 | CCCCCC(CCCCC)(CNC(=O)Nc1c(C(C)C)cccc1C(C)C)c1ccccc1 | 26
35 | CCCCC(CCCC)(CNC(=O)Nc1c(C(C)C)cccc1C(C)C)c1ccccc1 | 30
36 | O=C(NCC1(c2ccccc2)CCCCC1)Nc1cccc(Cl)c1Cl | 1300
37 | COc1ccc(NC(=O)NCC2(c3ccccc3)CCCCC2)cc1 | 4900
38 | CC(C)c1cccc(C(C)C)c1NC(=O)NCC1(c2ccccc2)CCCC1 | 17
39 | CC(C)c1cccc(C(C)C)c1NC(=O)NCCc1ccc2ccccc2c1 | 39
40 | CC(C)c1cccc(C(C)C)c1NC(=O)NCC1c2ccccc2-c2ccccc21 | 27
41 | CC(C)c1cccc(C(C)C)c1NC(=O)NC1CCCc2ccccc21 (configuration not stated) | 850
42 | CCc1cccc(CC)c1NC(=O)NCC1(c2ccccc2)CCCCC1 | 51
43 | CCCCCCC(CCCCCC)(CNC(=O)Nc1c(C(C)C)cccc1C(C)C)c1ccccc1 | 120
44 | CC(C)c1cccc(C(C)C)c1NC(=NC#N)NCC1(c2ccccc2)CCCC1 | 10000
45 | COc1ccccc1NC(=O)NCC1(c2ccccc2)CCCCC1 | 270
46 | CC(C)c1cccc(C(C)C)c1NC(=O)NC(Cc1ccccc1)c1ccccc1 (configuration not stated) | 31
47 | Cc1ccccc1NC(=O)NCC1(c2ccccc2)CCCCC1 | 640
48 | COc1cc(OC)c(NC(=O)NCC2(c3ccccc3)CCCC2)c(OC)c1 | 1400

Row | SMILES | IC50 [nM]
49 | CC(C)c1cccc(C(C)C)c1NC(=S)NCC1(c2ccccc2)CCCC1 | 2330
50 | CC(C)c1cccc(C(C)C)c1NC(=O)NC(=O)C1(c2ccccc2)CCCC1 | 160
51 | CCOC(=O)c1ccc(NC(=O)NCC2(c3ccccc3)CCCCC2)cc1 | 6100
52 | CC(C)c1cccc(C(C)C)c1N=C(N)NCC1(c2ccccc2)CCCC1 | 12000
53 | O=C(NCC1(c2ccccc2)CCCCC1)Nc1ccc(Cl)c(Cl)c1 | 3800
54 | CCc1cccc(CC)c1NC(=O)NCC1(c2ccccc2)CCCC1 | 56
55 | Cc1cccc(C(C)(C)C)c1NC(=O)NCC1(c2ccccc2)CCCCC1 | 54
56 | O=C(NCC1(c2ccccc2)CCCCC1)Nc1ccccc1C(F)(F)F | 200
57 | CCOC(=O)c1ccccc1NC(=O)NCC1(c2ccccc2)CCCCC1 | 4200
58 | O=C(NCC1(c2ccccc2)CCCCC1)Nc1cc(Cl)ccc1Cl | 2700
59 | O=C(NCC1(c2ccccc2)CCCCC1)Nc1ccc(Cl)cc1 | 2200
60 | Cc1cccc(C(C)(C)C)c1NC(=O)NCC1(c2ccccc2)CCCC1 | 18
61 | CC(C)c1ccccc1NC(=O)NCC1(c2ccccc2)CCCCC1 | 390
62 | CCC(CC)(CNC(=O)Nc1c(C(C)C)cccc1C(C)C)c1ccccc1 | 17
63 | O=C(NCC1(c2ccccc2)CCCC1)Nc1c(F)cc(F)cc1F | 870
64 | CC(C)c1cccc(C(C)C)c1NC(=O)NCC1(c2ccsc2)CCCC1 | 18
65 | CC(C)c1cccc(C(C)C)c1NC(=O)NCC1(c2cccs2)CCCC1 | 12
66 | CC(C)c1cccc(C(C)C)c1NC(=O)NC1CC1c1ccccc1 (configuration not stated) | 2000
67 | CC(C)c1cccc(C(C)C)c1NC(=O)NCC1(c2cccc3ccccc23)CCCC1 | 34
68 | O=C(NCC1(c2ccccc2)CCCC1)Nc1c(Cl)cc(Cl)cc1Cl | 960
69 | CC(C)c1cccc(C(C)C)c1NC(=O)NCCc1ccccc1 | 88
70 | CC(C)c1cccc(C(C)C)c1NC(=O)NCCc1cccc2ccccc12 | 41
71 | CC(C)c1cccc(C(C)C)c1NC(=O)Nc1ccccc1 | 910

species: Rattus norvegicus; assay: Percent change in total cholesterol (TC) in cholic acid, cholesterol and peanut oil fed rats; format: functional
In short: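 Rats fed a diet of cholic acid (0.3%), cholesterol (1.5%) and peanut oil (5.5%) received each compound in the diet at 0.05% for one week. Plasma total cholesterol was measured and expressed as percent change from control. Significance versus control was tested.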

Row | SMILES | Change [%]
72 | Cc1cccc(C(C)C)c1NC(=O)NCC1(c2ccccc2)CCCCC1 | -56
73 | Cc1cccc(C(C)C)c1NC(=O)NCC1(c2ccccc2)CCCC1 | -65
74 | Cc1cccc(C)c1NC(=O)NCC1(c2ccccc2)CCCCC1 | -44
75 | CCc1cccc(C(C)C)c1NC(=O)NCC1(c2ccccc2)CCCC1 | -59
76 | CCc1cccc(C(C)C)c1NC(=O)NCC1(c2ccccc2)CCCCC1 | -70
77 | CC(C)c1cccc(C(C)C)c1NC(=O)NCC1(c2ccccc2)CCCCC1 | -73
78 | CC(C)c1cccc(C(C)C)c1NC(=O)NCC1(c2ccccc2)CCCC1 | -73
79 | CCc1cccc(CC)c1NC(=O)NCC1(c2ccccc2)CCCCC1 | -60
80 | CCc1cccc(CC)c1NC(=O)NCC1(c2ccccc2)CCCC1 | -63
81 | Cc1cccc(C(C)(C)C)c1NC(=O)NCC1(c2ccccc2)CCCCC1 | -51
82 | Cc1cccc(C(C)(C)C)c1NC(=O)NCC1(c2ccccc2)CCCC1 | -61
